ChEMBL document CHEMBL4513216, “Probing the Open Global Health Chemical Diversity Library for Multistage-Active Starting Points for Next-Generation Antimalarials” (ACS Infect Dis, 2020)

Assay: Toxicity liver stage against HepG2, at 10uM
Format: cell-based
Design: test concentration 10 uM, cell line HepG2-A16-CD81EGFP
Settings: human, HepG2-A16-CD81EGFP cells; read-out: INHIBITION
Procedure, shortened: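 Uninfected HepG2-A16-CD81EGFP cells, 3 × 10^3 per well, 1536-well, plated on prespotted compound at 10 μM final, parasite-free screening media added to match infected plates; puromycin 10 μM positive, DMSO 0.5% negative; run in parallel with 48 h PbLuc assay at 37 °C, 5% CO2; viability by CellTiter-Glo luminescence, normalized to controls.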

Structure (SMILES)	cytotoxicity at 10 µM [%]
CCNC(=O)NC[C@H]1C[C@@H]2CCN1C[C@@H]2c1cc(-c2cccs2)nn1C	-5.72
CN1CCN(c2ccc(NS(=O)(=O)c3ccc(Br)s3)cc2C(=O)O)CC1	-4.5
c1ccc(CNc2nc(N3CCOCC3)nc3nccnc23)cc1	10.5
Cc1nn(C)cc1C1SCC(=O)Nc2c1c(O)nn2C(C)C (centres undefined)	1.04
Cc1cc(CN2CCC(CNS(=O)(=O)c3ccccc3Cl)CC2)c(C)o1	9.51
CN1CCN(C(=O)[C@H]2CC[C@@H]3[C@@H](CCN3Cc3nccs3)O2)CC1	5.41
CCN1CCN(C(=O)Cn2nc(C(F)(F)F)c(Br)c2C2CC2)CC1	-8.78
CC1(C)CC2(CCO1)NC(=O)c1cc(Br)ccc1-n1nnnc12 (centres undefined)	5.97
Cc1ccc(CNC(=O)c2nn(C)c3c2CS(=O)(=O)CC3)o1	6.14
COc1ccccc1CNC(=O)Cn1ncc2c1c(C)nn2C	10.6
Cc1nn(C)cc1CN1CCc2nc3sccc3c(=O)n2CC1	-1.87
CC1(C)O[C@@](C)([C@H]2CC3(CCN(c4cnccn4)CC3)CO2)CC[C@@H]1O	5.53
CN(c1cccnn1)[C@@H]1CC[C@@H]2CN(Cc3cccc(C(=O)O)c3)C[C@@H]21	6.17
Cc1cccc(CN2CCC(c3nnsc3S(C)(=O)=O)CC2)n1	-8.69
C=Cn1ncc(CN2C[C@@H]3CCCN3C[C@@H]2CCSC)c1C	0.026
c1ncc(Nc2nccc(C3CCCCN3CC3CCCCC3)n2)cn1 (centres undefined)	3.32
CN(Cc1ccc(F)cc1)CC1(O)CCN(C(=O)c2cccn2C)C1 (centres undefined)	-3.19
O=C(NCC1(O)CCC1)c1c(O)cc(Cl)cc1Cl	0.924
CC1CCCCN1C(=O)COc1nc(Cc2ccc(F)cc2)no1 (centres undefined)	1.43
COc1ncnc(N)c1CNCc1ccccc1-n1cccn1	-24.4
O=C(NCC[S+]([O-])c1ccccc1)c1ccc2[nH]c(=O)[nH]c2c1 (centres undefined)	3.18
CCc1c(C(=O)Nc2ccc(F)c(C(=O)NC)c2)cnn1CC(C)C	14.7

Structure (SMILES)	cytotoxicity at 10 µM [%]
CCOc1ccc(Cl)c(C(=O)NC(Cc2ccccc2)C(N)=O)n1 (centres undefined)	15.4
CN(C)c1ncccc1NC(=O)COC1CCCC1	0.189
CCOc1ncccc1CNS(=O)(=O)c1ccc2c(c1)CCC2	13.3
CCOc1ccccc1C(N)CC(C)C (centres undefined)	-0.857
COc1ccc(CNC2CCc3ncnn3C2)cc1OCC1CC1 (centres undefined)	-8.74
CC(O)(CNC(=O)NCCc1ccc2c(c1)CCO2)c1ccsc1 (centres undefined)	7.4
Cc1cc(CNCC2CNc3ccnn3C2)no1 (centres undefined)	-6.06
NC(=O)C1CCCN1Cc1nccn1CC(F)(F)F (centres undefined)	12.2
Cc1ccoc1C(=O)NCC(c1ccccc1Cl)N1CCOCC1 (centres undefined)	8.21
Cc1nc(C(=O)N(C)C)nn1-c1ccccc1C(C)C	-0.665
CCNC(=O)NC(=O)C(C)N1CCCc2cc(OC)ccc2C1 (centres undefined)	9.86
Cc1ncc(CN(C)c2nc3c(cnn3C(C)(C)C)c(=O)[nH]2)s1	-19.2
Cc1nc(C(C)(C)C)sc1C(=O)NCCn1ccnc1	-0.586
CN(Cc1nnc2n1CCC2)S(=O)(=O)c1cc(Br)ccc1Br	0.392
Cn1cnnc1C1CCCN1C(=O)Nc1cccc(OC(F)F)c1 (centres undefined)	8.25
Cc1cc(NC(=O)C(C)Nc2ccn(Cc3ccccn3)n2)on1 (centres undefined)	-2.06
CNC(=O)CC1CCN(C(=O)NCc2coc3ccccc23)CC1	-11.4
O=S(=O)(Cc1ccc(F)cc1)NCCc1nnc2n1CCC2	17.2
CCOC(=O)CCNC(=O)c1cc(Cl)cc2cccnc12	15
O=C(NCC(CO)Cc1cccc(OC(F)(F)F)c1)c1cnccn1 (centres undefined)	7.66
Cc1ccc(CS(=O)(=O)Cc2nc(N)nc(N(C)C)n2)cc1	3.13
CC(C)(C)c1cnc(CN2CCC(NC(=O)C3CCOCC3)CC2)o1	-11.9

Structure (SMILES)	cytotoxicity at 10 µM [%]
O=C(NCc1ccncc1)N(Cc1ccccc1F)C1CC1	-3.32
CC(=O)N1CCCN(Cc2csc(-c3ncccn3)n2)CC1	7.08
CCn1cnnc1C1CCN(C(=O)c2ccc3cc[nH]c3c2)CC1	5.16
CS(=O)(=O)NC1CCc2[nH]c(=O)ccc2C1 (centres undefined)	3.46
CN1CCN(Cc2cn3c(n2)CN(Cc2cccnc2)CC3)CC1	5.25
CN1CC(=O)N(c2cccc(F)c2)CC12CCNC2 (centres undefined)	6.23
Cc1cc(C)c2c(N3CCC(C(=O)N4CCOCC4)CC3)ncnc2n1	-11.1
Cc1nc(-c2ccncc2)ncc1C(C)NC(=O)CN1CCOC1=O (centres undefined)	3.11
COc1ccccc1CCc1nc(CC2CCN(C)CC2)no1	7.71
CCNC(=O)c1ccnc(N2CCCC(COc3ccccc3C)C2)c1 (centres undefined)	2.08
CN(Cc1cccc2ncccc12)C(=O)CCn1ccc(=O)[nH]c1=O	-134
c1ccc(CN(Cc2ncc[nH]2)Cc2nccs2)cc1	6.35
CCCc1nc(N2CCCN(c3ncccn3)CC2)c2cnn(C)c2n1	-1.18
CS(=O)(=O)NCC(=O)N[C@H]1CN(c2cnccn2)C[C@@H]1C1CC1	-7.24
CN(C)CC1(O)CCN(C(=O)c2cnc(-c3cccnc3)nc2)C1 (centres undefined)	5.75
CCc1cc(N2CCN3CCCCC3C2)n2nccc2n1 (centres undefined)	-1.12
CN(Cc1ccon1)C1CCN(c2cccc(-c3cscn3)c2)CC1	-3.96
O=c1cc(-c2cccnc2)nc(-c2ccc(CN3CC[C@H](O)C3)cc2)[nH]1	3.98
CCNC(=O)[C@@H]1C[C@H](N)CN1C(=O)CCc1ccc(C)c(C)c1	3.45
COc1ccc(CN(CC2CCCO2)C(=O)CN2CCCCC2=O)cc1 (centres undefined)	-0.645
COc1cccc(-c2nc3c([nH]2)CC(C)(C)CNC3=O)c1OC	-5.82
CCOc1ccc(Cc2c(O)nc(SC)n(-c3ccccc3)c2=O)cc1	4.04

Structure (SMILES)	cytotoxicity at 10 µM [%]
COc1ccc(Cl)cc1C(C(=O)O)N1CCSCC1 (centres undefined)	-10.8
COc1ccc(CN2CCN(CC3CC3)[C@@H]3CS(=O)(=O)C[C@@H]32)cc1O	-0.931
O=S(=O)(NCc1ccccc1)N1CCN(c2ncccn2)CC1	4.7
COc1cc2c(cc1OC)CN(Cc1ncccc1C(=O)O)CC2	5.31
CCCc1nnc(N2CCC(C3CCN(C)CC3)CC2)o1	-11.7
CN(CCNC(=O)c1cccnc1)S(C)(=O)=O	-0.102
Cc1cc(F)ccc1OC1(C(=O)O)CCN(Cc2cccnc2)CC1	1.87
Cc1ncsc1CCN(C)C(=O)CN1CCCCCC1=O	-7.67
COc1ccc(OC2CCN(C(=O)c3cnc(C)s3)CC2)cc1	-18
Cc1ccc(-c2ccnc(N3CCC4(CC3)CNC(=O)O4)n2)c(C)n1	-6.93
N#Cc1nccnc1N1CCN(CCOCc2ccccc2)CC1	-18.4
Cc1nc(C)c(Cn2ccnc2-c2cc(CN(C)C)cs2)s1	1.99
CN(C)[C@H]1CN(C(=O)CCc2cccc(F)c2)C[C@@H]1C1CC1	-1.1
COc1ccc(C(=O)n2nc(C)c(C)c2C)cc1	6.06
Cc1ccc2[nH]nc(C(=O)NCC3CCN(Cc4c[nH]cn4)C3)c2c1 (centres undefined)	-15.1
CS(=O)(=O)N1CCCC(C(=O)Nc2cnn(Cc3ccc(F)cc3)c2)C1 (centres undefined)	-3.64
CCOCCCNC(=O)Cc1cccs1	-10.2
CCNC(=O)C1CCN(Cn2nc(-c3ccc(F)cc3)oc2=O)CC1	-4.71
Cc1nccn1-c1cc(CNC(=O)CC2CCCO2)ccn1 (centres undefined)	0.491
CCOc1ccc(C(=O)N2CCCC2c2cnn(C)c2)cn1 (centres undefined)	-3.71
CC(=O)NCCNC(=O)c1cnc(C(C)(C)C)s1	-2.17
COCCN1CCC(CNC(=O)C2(c3cccc(Cl)c3)CC2)C1 (centres undefined)	-6.63

Structure (SMILES)	cytotoxicity at 10 µM [%]
CCc1cnc(CN(C(C)=O)C2CCN(CC(=O)N3CCCC3)C2)o1 (centres undefined)	-6.63
COc1c(C2CCCN2C(=O)c2csc(C(C)C)n2)c(C)nn1C (centres undefined)	-8.26
CC(C)c1n[nH]c(C2CN(C(=O)C3=COCC3)CCO2)n1 (centres undefined)	-7.99
c1ccc(Cc2noc(CNC3CCc4ncnn4C3)n2)cc1 (centres undefined)	-5.99
Cc1nnc2n1CCN(C(C(=O)NC1CC1)c1ccccc1)C2 (centres undefined)	-2.94
Cc1cc(C2CCCN2C(=O)c2cc3c(s2)CCC3)on1 (centres undefined)	-13.4
Cc1cc(C(C)NC(=O)N2CCC(n3cncn3)CC2)c(C)s1 (centres undefined)	-15.9
CCc1nc(CN2CCCN(C(=O)C(C)n3ccnc3)CC2)cs1 (centres undefined)	-13.8
Cc1csc(N2CCN(C(=O)CCC(=O)c3ccc(C)s3)CC2)n1	-3.09
Cc1cc(C)n(CC2CCCN2Cc2c(C)noc2C)n1 (centres undefined)	-4.08
CCc1nc(C2CCCN2C(=O)CCn2cncn2)no1 (centres undefined)	-5.63
CNC(=O)[C@@H](c1ccccc1)N1CCC[C@H]1C(=O)NC1CCCCC1	2.35
Cc1nc(O)cc(C2CCN(Cc3ccc(F)c(F)c3)C2)n1 (centres undefined)	-11.3
Fc1cnc(N2CCC3(CC2)CC(OCc2cccnc2)CO3)nc1 (centres undefined)	2.25
CCO[C@@H]1CO[C@@]2(CCCN(S(=O)(=O)c3cccnc3)C2)C1	-0.156
Cc1ccc(CN2CC[C@H]3[C@H]2CC(=O)N3c2cccnc2)o1	5.67
Fc1ccccc1CO[C@@H]1C[C@H]2CN(c3ncccn3)CCN2C1	1.09
CC(=O)N1CCC2(CC1)CN(C(=O)[C@@H]1CSCN1)c1ccc(Cl)cc12	-1.91
O=C(NC1CC1)N1CCC2(CC1)C(=O)NCCN2Cc1ccccc1	-0.685
COc1cc(CNCCc2nc(C)cs2)cc2c1OCCO2	-2.4
Cc1nc(CN2CC[C@@H]3O[C@@H](C(=O)N4CCOCC4)C[C@@H]32)cs1	2.08
